CAL PDZ FP-1: blocks peptide binding to the human CAL PDZ domain; actives 0.92% (n = 300,000); Q9HD26; inhibition, % at 24.9 µM; purified CAL PDZ, TMR-peptide fluorescence polarization, 1 h;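 active = mean inhibition of at least 30% with at least half of replicates also reaching 30%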;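 also: 0% = DMSO neutral control and 100% = excess unlabeled competitor peptide PRC23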
CaV13 ICDI inh: Disruptors of the CACNA1D IQ motif to Ca2+-dependent inactivation inhibitor domain association, primary screening, Förster resonance energy transfer in intact living … | HEK cells, CFP/YFP FRET ICDI-IQ, plate reader, 10 min; percent FRET-ratio fall versus neutral wells | inhibition, % at 12.3 µM | actives 0.098% (n = 340,000) | AID 743397;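 active = mean replicate inhibition of at least 30% and at least 1% of replicates passing that level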;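 also: 0% = median of the neutral control wells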
CAL PDZ FP-2: human CAL PDZ-peptide interaction inhibition; inhibition, % at 20 µM; actives 0.02% (n = 330,000); purified CAL PDZ, TMR-peptide fluorescence polarization, 1 h; Q9HD26;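 active = highest replicate inhibition of at least 40%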;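 also: plate controls were DMSO neutral control wells for no effect and unlabeled competitor peptide control wells for full effect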
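material = purified tagged CAL PDZ domain construct (CerCALP) | buffer or medium = sodium phosphate/NaCl buffer pH 7.4 with TCEP, IgG, Thesit | reagent = TMR-labelled reporter peptide T*-PRC34 bound in PDZ groove | incubation = 1 h room-temperature incubation prior to read | measured by = fluorescence polarization (mP) | evaluation = percent inhibition from loss of millipolarization | control set = unlabelled peptide and DMSO controls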
ARNT TACC3 PPI: disrupts binding between human ARNT and TACC3 | AlphaScreen His-ARNT PAS-B/GST-TACC3 binding, luminescence; TACC3 fragment carries E629A point mutation | AID 623870 | actives 0.66% (n = 390,000) | Q9Y6A5 | inhibition, % at 9.99 µM;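 active = mean inhibition of replicates at least 50% and at least half of replicates each reaching 50%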;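 also: 0% = complete ARNT plus TACC3 wells and 100% = ARNT alone without TACC3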
Active calls of the source: *; nt = no result given; + = active, no number. Only some compounds are listed: those with a hit (about 1.2% of all), similar ones and a draw of the others.

SMILES	CAL PDZ FP-1	CaV13 ICDI inh	CAL PDZ FP-2	ARNT TACC3 PPI
COc1ccc(S(=O)(=O)Nc2ccc3c(c2)C(=O)N([C@H](C)CO)C[C@H](C)[C@H](CN(C)Cc2ccncc2)OCCCC[C@H](C)O3)cc1	nt	nt	nt	9
COCC(=O)Nc1nc2ccc(C)cc2s1	-4	nt	0	2
CC(C)(C)N(C(=O)Cn1nnc(-c2ccc(F)cc2)n1)C(C(=O)NC1CCCC1)c1ccncc1 (stereo not drawn)	36*	-5	-1	5
O=[N+]([O-])c1ccc(Cc2ccc([N+](=O)[O-])cc2)cc1	-3	-21	-1	14
O=C(COC(=O)c1cc(S(=O)(=O)N2CCCCC2)ccc1N1CCOCC1)c1ccccc1Cl	nt	64*	nt	nt
CN(C)C(=O)C[C@H]1CC[C@@H]2[C@H](COC[C@@H](O)CN2CC2CCCCC2)O1	nt	nt	nt	4
COc1ccc(S(=O)(=O)Nc2cccc3c2O[C@H](CN(C)Cc2ccc(Oc4ccccc4)cc2)[C@H](C)CN([C@@H](C)CO)C3=O)cc1	nt	nt	nt	2
C[C@@H]1CN([C@@H](C)CO)C(=O)Cc2cc(NS(=O)(=O)c3cn(C)cn3)ccc2O[C@H]1CN(C)C(=O)Nc1ccccc1	nt	nt	nt	0
Cn1cnnc1SCC(=O)Nc1ccc(OCc2ccccc2)cc1	41*	-6	-1	0
CC1C/C(=C\c2ccccc2[N+](=O)[O-])c2nc3ccccc3c(C(=O)O)c2C1 (stereo not drawn)	49*	-8	-1	-2
O=C(Nc1c(F)cc(F)cc1Br)c1cc(-c2ccc(O)cc2)on1	-2	-5	-1	6
O=c1c2ccccc2sc2ccc(NCCCN3CCOCC3)cc12	7	-11	2	2
O=C(O)CCC(=O)Nc1ccc(-c2csc(Nc3cccc4ccccc34)n2)cc1	-3	-2	0	8.8*
O=[N+]([O-])c1cc(Cl)c2cccnc2c1O	1	-5	1	46*
COc1ccc(-c2cn(CC[C@@H]3CC[C@@H](N)[C@H](CO)O3)nn2)cc1	nt	nt	nt	5
O=C(O)c1cccc(S(=O)(=O)NNc2ccccc2C(F)(F)F)c1	+	-2	0	-3
COc1ccc(S(=O)(=O)N(C)C[C@H]2OCCCC[C@H](C)Oc3ccc(NC(=O)CCCN(C)C)cc3C(=O)N([C@@H](C)CO)C[C@@H]2C)cc1	nt	nt	nt	16
COc1ccc(NC(=S)Nc2ccc(S(N)(=O)=O)cc2)c(OC)c1	37*	-6	-1	3
COCCNC[C@H]1[C@@H](c2ccccc2)[C@@H](CO)N1c1nc(C)c(C)s1	nt	nt	nt	-1
CCCn1cnc2c(SCc3ccccc3)nc(N)nc21	-1	-16	0	-6
O=C1C=C(c2ccccc2)OC(c2ccccc2)O1 (stereo not drawn)	47*	-3	-8	-4
C[C@@H]1CCCCO[C@@H](CN(C)C)[C@@H](C)CN([C@H](C)CO)C(=O)c2cc(NS(C)(=O)=O)ccc2O1	nt	nt	nt	5
COc1ccc(-c2nnc3c4ccccc4c(C)nn23)cc1S(=O)(=O)N1CCN(CCO)CC1	-6	-6	2	+
CC(=O)NC(=S)Nc1cc(C(=O)O)ccc1Cl	116*	-6	-1	-2
COc1ccccc1CN1CCNC(=O)C1CC(=O)NCc1csc(C)n1 (stereo not drawn)	-2	-4	-2	-2
SMILES	CAL PDZ FP-1	CaV13 ICDI inh	CAL PDZ FP-2	ARNT TACC3 PPI
C[C@@H]1CN([C@@H](C)CO)C(=O)c2ccccc2-c2ccccc2CO[C@@H]1CN(C)CC1CC1	nt	nt	nt	-4
C[C@H](CO)N1C[C@H](C)[C@H](CN(C)S(=O)(=O)c2cn(C)cn2)Oc2ccc(NS(=O)(=O)c3ccc(F)cc3)cc2CC1=O	nt	nt	nt	-14
O=C(COC(=O)/C=C/c1ccccc1[N+](=O)[O-])Nc1ccc(S(=O)(=O)N2CCOCC2)cc1	35*	-5	0	3
CC12CCC(=O)N1C(C(=O)N1CCN(c3cccc(Cl)c3)CC1)CS2 (stereo not drawn)	80*	-5	0	-4
COc1cccc(Oc2coc3cc(OC(=O)N4CCOCC4)ccc3c2=O)c1	0	-6	-1	1
Cc1nccn1CC(=O)N/N=C/c1ccccc1O	-1	-6	-3	74*
CCOc1ccc(NC(=O)CN(C)C(=O)CCCNC(=O)c2ccc(Cl)cc2)cc1OCC	nt	32*	nt	nt
COc1ccc(-c2nc(-c3ccccn3)nc(N3CCN(C)CC3)c2C#N)cc1	-1	-6	-1	19
O=C(/C=C/c1ccco1)Nc1ccc2c(c1)OCO2	60*	-7	nt	15
C[C@H](NC(=O)C[C@@H]1C=C[C@H](NC(=O)C2CCOCC2)[C@@H](CO)O1)c1ccccc1	nt	nt	nt	-5
O=C(NNC(=O)c1ccccn1)c1cccc([N+](=O)[O-])c1	3	0	0	67*
Cc1ccc(CSc2ccc(S(=O)(=O)N3CCCC3)cn2)cc1	71*	-5	-1	6
Cc1cc(/C=N/NC(N)=S)c(O)c(/C=N/NC(N)=S)c1	-1	-21	0	66*
COc1cccc(/C=N/NC(=O)c2ccc([N+](=O)[O-])cc2Cl)c1O	-2	-6	-3	59*
Cc1cccc(-n2cnc(C(=O)NNC(=S)Nc3ccc(Cl)cc3)c2)n1	-4	-3	-2	67*
CO[C@@H]1CC[C@H]2CCOc3ccc(C#N)cc3C(=O)N(C)[C@H](C)C(=O)N(C)C[C@H]1O2	nt	nt	nt	2
CCn1ncc([N+](=O)[O-])c1C(=O)Nc1cc(C)on1	-4	-3	1	6
COc1ccccc1Oc1ccc(-c2cnc3ccccc3n2)cc1[N+](=O)[O-]	3	-6	-1	nt
COc1cccc(/C=N/NC(=O)C[n+]2ccccc2)c1O	-5	-4	0	67*
CC(C)CC#Cc1ccc2c(c1)O[C@@H](CN(C)C(=O)Cc1ccccc1)[C@H](C)CN([C@H](C)CO)S2(=O)=O	nt	nt	nt	-13
O=c1cc2oc3cc(O)c(O)cc3c(-c3ccccc3O)c-2cc1O	26	nt	47*	25
O=C(NCC(=O)N1CCN(c2ccccc2F)CC1)c1ccco1	71*	-5	-1	nt
O=C(C[C@H]1C[C@@H]2c3cc(NC(=O)CC4CC4)ccc3O[C@@H]2[C@@H](CO)O1)NCc1cccc(F)c1	nt	nt	nt	+
CCN1C(=O)CS/C1=N\S(=O)(=O)c1ccc(Cl)cc1	-2	-2	64*	24
O=c1c2cc3c(cc2[nH]c(=S)n1CCN1CCOCC1)OCO3	45*	-3	nt	-8
Cc1ccc(S(=O)(=O)Nc2ccc3c(c2)CC(=O)N([C@H](C)CO)C[C@@H](C)[C@@H](CN(C)Cc2ccccc2)O3)cc1	nt	nt	nt	2

From PubChem BioAssay
